PDI inh: blocks human protein disulfide isomerase activity; P07237; actives 0.052% (n = 350,000); PDI insulin aggregation turbidity, A650, 90 min; AID 588391; inhibition, % at 10 µM;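 active means mean inhibition across replicates of 30% or more, whatever share of single replicates reach that level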
ERAP1 inh: ERAP1 (human) enzyme inhibition; Q9NZ08; recombinant ERAP1, Leu-AMC fluorescence, 60 min; inhibition, % at 10.7 µM; actives 0.15% (n = 340,000); AID 652197;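 active means mean replicate inhibition of at least 30%, or all replicates individually reaching that 30% level; inactive means mean below 30% and not every replicate reaching it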;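 further: 0% = neutral control wells and 100% = L-leucinethiol positive control wells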
ERp5 block: ERp5 (human) disulfide isomerase inhibition | Q15084 | ERp5 insulin aggregation, absorbance 650 nm, 90 min | inhibition, % at 9.99 µM | actives 0.05% (n = 350,000) | AID 651711;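 active means mean replicate inhibition above about 25%, with every replicate also reaching it, limit read from the data, passing the limit was not always enough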
FGF22 binding: shifts melting point of recombinant human FGF22 | Q9HCT0 | recombinant FGF22 thermal shift, SYPRO orange fluorescence; percent of sucrose octasulfate shift, DMSO zero | activity (Tm shift, normalised), % at 9.99 µM | actives 1.5% (n = 340,000) | AID 651658;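 active means mean Tm shift, scaled 0 neutral to 100 positive control, at about 1.3% or above, every replicate too, limit read from the data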
Target sequence (Q9HCT0 whole entry, looked up): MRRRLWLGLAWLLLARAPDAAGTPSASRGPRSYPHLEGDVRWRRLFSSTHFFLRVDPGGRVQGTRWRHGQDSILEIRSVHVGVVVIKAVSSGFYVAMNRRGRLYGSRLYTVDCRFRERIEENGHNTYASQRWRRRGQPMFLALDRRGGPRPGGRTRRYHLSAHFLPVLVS
S100A4 inh HTS: S100A4-myosin IIA interaction inhibition; actives 0.14% (n = 360,000); inhibition, % at 10.7 µM; S100A4/TAMRA-MyoIIA peptide fluorescence polarization; P26447;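 active means mean inhibition of at least 70% across replicates, with every replicate also reaching that level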
Target sequence (P26447 whole entry, looked up): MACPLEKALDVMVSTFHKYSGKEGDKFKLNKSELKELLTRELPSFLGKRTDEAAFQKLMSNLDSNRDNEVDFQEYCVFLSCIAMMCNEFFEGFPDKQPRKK
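assay system = human S100A4 monomer with TAMRA-labelled myosin IIA peptide | also added = labelled myosin peptide probe, 5 nM | incubation = 5 min between mix addition and reading | control set = DMSO and TFP controls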
The depositor's hits bear a star; nt = not tested or not shown; ! = a repeat was not active. The full list was thinned out, with hits kept by preference.

SMILES	PDI inh	ERAP1 inh	ERp5 block	FGF22 binding	S100A4 inh HTS
COc1ccc(NC(=O)N(C)C[C@H]2Oc3ccc(NS(=O)(=O)c4ccc(Cl)cc4)cc3C(=O)N([C@@H](C)CO)C[C@H]2C)cc1	nt	0	-2	0	26
COc1cccc(CC(NC(C)=O)C(=O)NC2CCN(c3nc(C)cc(C)c3C#N)CC2)c1 (configuration not stated)	-3	nt	nt	nt	nt
Cc1nn(-c2ccccc2)c(C)c1/C=N/n1c(-c2ccc(Cl)cc2)n[nH]c1=S	4	12	-11	0	1
O=C(O)Cn1c2c(c3ccccc31)CSc1ccc(Cl)cc1-2	-3	9	0	1.9*	-8
c1ccc2nc(-c3nccs3)ccc2c1	-3	3	1	44*	5
CCCS(=O)(=O)N1CCN(S(=O)(=O)c2ccccc2[N+](=O)[O-])CC1	nt	-3	1	43*	-3
O=c1ccc2ccc(O[C@@H]3O[C@H](CO)[C@@H](O)[C@H](O)[C@H]3O)c(O)c2o1	-1	nt	-5	0	-1
COc1ccc(-c2nc(SCC(=O)Nc3cccc(S(N)(=O)=O)c3)n[nH]2)cc1	5	-1	-5	1.8*	-2
COc1cc(/C=C/C(=O)OCC(=O)NCCCc2ccccc2)cc(OC)c1OC	0	-1	5	0	-6
CCOC(=O)C1CCN(c2c(NCCCN(C)C3CCCCC3)c(=O)c2=O)CC1	34*	1	-1	0	-5
Clc1ccc(-c2nc3c4ccccc4ccn3c2Cc2cccc(Cl)c2)cc1	nt	-1	-7	0	1
NCCNc1ccc2nnnn2n1	1	2	6	43*	0
CC1C[N+](=C2C=C(N3CCOCC3)CC(C)(C)C2)CC(C)O1 (configuration not stated)	-5	55*	-3	0	2
COc1ccc(N2C(=O)C(CN3CCN(C)CC3)C2c2ccccc2)cc1 (configuration not stated)	-5	-5	-9	44*	-2
Cc1ccc(C(NC(=O)N2CCOCC2)C(Cl)(Cl)Cl)cc1F (configuration not stated)	6	3	5	0	-1
CCn1cc(S(=O)(=O)CC(=O)Nc2ccc(C)cc2)c2ccccc21	-3	nt	nt	nt	nt
CCN(CC(=O)N1CCCC1)S(=O)(=O)c1ccc(OC)cc1	7	-1	-1	0	1
C[C@H](NC(=O)C[C@H]1CC[C@H](NC(=O)C2CCC2)[C@@H](CO)O1)c1ccccc1	nt	-2	0	0	5
Cc1cc(C)c2c(=O)n3c(nc2c1)C(Cc1ccc(O)cc1)NC(=O)c1cccnc1-3 (configuration not stated)	44*	2	-2	0	2
NC(=O)c1c(NC(=O)c2cccnc2Cl)sc2c1CCCC2	9	nt	nt	nt	nt
CCOC(=O)CSc1nc(=O)n2ccccc2n1	-4	-4	-6	0	-20
COc1ccc2c(c1)CCc1c(C(=O)Nc3ccn(Cc4ccc(C)cc4)n3)noc1-2	1	0	-2	28*	-5
C[C@@H]1CN([C@@H](C)CO)C(=O)c2cc(NS(C)(=O)=O)ccc2O[C@@H](C)CCCCO[C@@H]1CN(C)C(=O)Nc1ccc2c(c1)OCO2	nt	-2	6	0	7
COc1ccc2nc(Cl)c(C#N)cc2c1	22	1	-2	42	1
O=C(Cc1ccccc1)NCC(=O)OCC(=O)c1ccccc1Cl	-7	2	3	112*	-3
Cc1ccc2nc(Cl)c(C#N)cc2c1	-7	-1	-1	43*	-8
O=C(Nc1nc(-c2ccc(-c3ccccc3)cc2)cs1)c1cc([N+](=O)[O-])ccc1N1CCOCC1	-5	5	-7	43*	-1
CCCCn1c(N)c(N(CCC(C)C)C(=O)c2cccc(N3C(=O)c4ccccc4C3=O)c2)c(=O)[nH]c1=O	-1	-1	-1	0	1
NC(=O)N/N=C/c1c(F)c(F)c(F)c(F)c1F	1	-1	5	0	-4
CN(Cc1ccccc1)C(=O)CN1C(=O)NC2(CCCc3sccc32)C1=O (configuration not stated)	16	1	4	43*	-3
